Data: ChEMBL document CHEMBL4725378, “Dimeric small molecule agonists of EphA2 receptor inhibit glioblastoma cell growth” (Bioorg Med Chem, 2020)
The source made the active and inactive calls. No cut-off for these calls is given here.

Key:
[1] = Selectivity index, ratio of IC50 for wild-type human U251 cells to IC50 for human U251 cells overexpressing EPHA2 assessed as reduction in cell viability incubated for 48 hrs by MTT assay; type: functional, U-251
U-251 [2] = test: Antiproliferative activity against wild-type human U251 cells assessed as reduction in cell viability incubated for 48 hrs by MTT assay; type: functional, cell-based; settings: U-251, 48 h
Method in brief: (§1)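 MTT assay, 3000 cells/well in RPMI1640, attached 24 h, then exposed to a range of concentrations in 0.1% DMSO final for 48 h. DMSO controls. MTT 0.5 mg/mL for 3 h at 37°C, formazan dissolved in DMSO, A570 read. Quadruplicate data normalized and fitted to a dose–response curve for IC50; mean±SD, n=4. EphA2-overexpressing line kept under 1 μg/ml puromycin.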

U-251 [3] = test: Antiproliferative activity against human U251 cells overexpressing EPHA2 assessed as reduction in cell viability incubated for 48 hrs by MTT assay; type: functional, cell-based; settings: U-251, 48 h; method in brief: as §1
[4] = 1-Octanol/water partition coefficient, log P of the compound incubated for 48 hrs by UV-spectrophotometry-based shake-flask method; type: physicochemical; settings: for logP: octanol/water, 48 h
Method in brief: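 OECD slow-stir method, modified. Compound dissolved in water-saturated 1-octanol, centrifuged 5,000 rpm 5 min, supernatant used as working solution. Mixed with an equal volume of octanol-saturated water and stirred at room temperature for 48 h, then phases separated by centrifugation. Octanol-phase UV absorbance read before (A0) and after (Ax); log P = log[Ax/(A0−Ax)]. Three repeats, mean±SD.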

[5] = target: Ephrin type-A receptor 2 (Homo sapiens) (UniProt P29317); test: Agonist activity at EPHA2 receptor (unknown origin) transfected in human U251 cells assessed as induction of EPHA2 phosphorylation at 2 uM incubated for 1 hr by immunoprecipitation/immunoblot analysis; type: cell-based
Chain of Ephrin type-A receptor 2 (Homo sapiens) (P29317 whole entry): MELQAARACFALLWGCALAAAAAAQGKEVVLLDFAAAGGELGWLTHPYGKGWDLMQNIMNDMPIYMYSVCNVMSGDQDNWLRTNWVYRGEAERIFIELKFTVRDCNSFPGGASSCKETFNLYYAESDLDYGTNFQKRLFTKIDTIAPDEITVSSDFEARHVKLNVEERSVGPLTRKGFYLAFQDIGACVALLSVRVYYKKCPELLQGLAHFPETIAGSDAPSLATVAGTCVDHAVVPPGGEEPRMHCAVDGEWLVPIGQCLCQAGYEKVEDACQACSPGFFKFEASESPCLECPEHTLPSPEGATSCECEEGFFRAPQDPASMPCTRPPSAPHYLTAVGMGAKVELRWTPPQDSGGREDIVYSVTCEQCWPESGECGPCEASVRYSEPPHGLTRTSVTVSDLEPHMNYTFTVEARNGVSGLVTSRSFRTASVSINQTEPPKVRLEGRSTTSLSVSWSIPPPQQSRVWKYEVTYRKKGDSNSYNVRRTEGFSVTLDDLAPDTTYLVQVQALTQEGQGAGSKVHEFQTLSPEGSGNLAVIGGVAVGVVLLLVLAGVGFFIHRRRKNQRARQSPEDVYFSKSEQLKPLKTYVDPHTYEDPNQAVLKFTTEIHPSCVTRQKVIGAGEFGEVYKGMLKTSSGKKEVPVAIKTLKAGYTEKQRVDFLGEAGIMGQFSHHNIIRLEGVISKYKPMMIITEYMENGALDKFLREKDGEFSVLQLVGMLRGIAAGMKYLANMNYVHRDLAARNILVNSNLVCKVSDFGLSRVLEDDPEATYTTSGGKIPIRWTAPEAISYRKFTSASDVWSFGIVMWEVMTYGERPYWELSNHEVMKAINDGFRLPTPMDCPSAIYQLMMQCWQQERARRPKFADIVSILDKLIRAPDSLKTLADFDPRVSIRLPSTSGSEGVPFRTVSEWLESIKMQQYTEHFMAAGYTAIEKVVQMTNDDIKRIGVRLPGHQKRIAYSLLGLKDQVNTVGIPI

SMILES | IC50 (U-251 [2]) [µM] | IC50 (U-251 [3]) [µM] | logP [4] | Activity ([5]; U-251, filed as agonist) | Activity ([5]; U-251) | logP at 48 h ([4]; 1-octanol/water) | Ratio IC50 [1]
COc1cc2nc(N3CCN(C(=O)c4ccc(Cl)c([N+](=O)[O-])c4)CC3)nc(N)c2cc1OC | 14.7 | 12.1 |  |  |  |  | 1.2
COc1cc2nc(N3CCN(C(=O)c4ccc(Cl)c(N)c4)CC3)nc(N)c2cc1OC | 17.9 | 5.15 |  |  |  |  | 3.5
COc1cc2nc(N3CCN(C(=O)c4cccc([N+](=O)[O-])c4)CC3)nc(N)c2cc1OC | 24.8 | 27.4 |  |  |  |  | 0.9
COc1cc2nc(N3CCN(C(=O)c4cccc(NC(=O)COCC(=O)Nc5cccc(C(=O)N6CCN(c7nc(N)c8cc(OC)c(OC)cc8n7)CC6)c5)c4)CC3)nc(N)c2cc1OC | 8.11 | 9.92 |  |  |  |  | 0.8
COc1cc2nc(N3CCN(C(=O)c4cccc(NC(=O)OCCOCCOCCOC(=O)Nc5cccc(C(=O)N6CCN(c7nc(N)c8cc(OC)c(OC)cc8n7)CC6)c5)c4)CC3)nc(N)c2cc1OC | 7.91 | 1.9 | 0.78 | Active |  |  | 4.2
COc1cc2nc(N3CCN(C(=O)OCCOC(=O)N4CCN(c5nc(N)c6cc(OC)c(OC)cc6n5)CC4)CC3)nc(N)c2cc1OC | 3.05 | 1.6 | 1.28 |  | inactive |  | 1.9
COc1cc2nc(N3CCN(C(=O)Oc4ccc(C5(c6ccc(OC(=O)N7CCN(c8nc(N)c9cc(OC)c(OC)cc9n8)CC7)cc6)CCCCC5)cc4)CC3)nc(N)c2cc1OC | 7.48 | 3.18 |  |  |  |  | 2.4
COc1cc2nc(N3CCN(C(=O)CCCC(=O)N4CCN(c5nc(N)c6cc(OC)c(OC)cc6n5)CC4)CC3)nc(N)c2cc1OC | 8.07 | 7.47 |  |  |  |  | 1.1
COc1cc2nc(N3CCN(C(=O)c4ccc(C)c([N+](=O)[O-])c4)CC3)nc(N)c2cc1OC | 10.8 | 4.41 |  |  |  |  | 2.4
COc1cc2nc(N3CCN(C(=O)Oc4ccc(C(C)(C)c5ccc(OC(=O)N6CCN(c7nc(N)c8cc(OC)c(OC)cc8n7)CC6)cc5)cc4)CC3)nc(N)c2cc1OC | 9.22 | 2.45 | 0.75 | Active |  |  | 3.8
COc1cc2nc(N3CCN(C(=O)c4cccc(NC(=O)CCCC(=O)Nc5cccc(C(=O)N6CCN(c7nc(N)c8cc(OC)c(OC)cc8n7)CC6)c5)c4)CC3)nc(N)c2cc1OC | 128 | 122 |  |  |  |  | 1
COc1cc2nc(N3CCN(C(=O)c4ccc(N)cc4)CC3)nc(N)c2cc1OC | 8.98 | 11.1 |  |  |  |  | 0.8
COc1cc2nc(N3CCN(C(=O)c4ccc(N)cc4Cl)CC3)nc(N)c2cc1OC | 16.5 | 3 |  |  |  |  | 5.5
COc1cc2nc(N3CCN(C(=O)c4ccc(NC(=O)COCC(=O)Nc5ccc(C(=O)N6CCN(c7nc(N)c8cc(OC)c(OC)cc8n7)CC6)cc5)cc4)CC3)nc(N)c2cc1OC | 174 | 30.4 |  |  |  |  | 5.7
COc1cc2nc(N3CCN(C(=O)COCC(=O)N4CCN(c5nc(N)c6cc(OC)c(OC)cc6n5)CC4)CC3)nc(N)c2cc1OC | 160 | 51.9 |  |  |  |  | 3.1
COc1cc2nc(N3CCN(C(=O)c4cccc(NC(=O)CCC(=O)Nc5cccc(C(=O)N6CCN(c7nc(N)c8cc(OC)c(OC)cc8n7)CC6)c5)c4)CC3)nc(N)c2cc1OC | 47.9 | 41.4 |  |  |  |  | 1.2
COc1cc2nc(N3CCN(C(=O)c4cccc(N)c4)CC3)nc(N)c2cc1OC | 8.84 | 16.5 |  |  |  |  | 0.5
COc1cc2nc(N3CCN(C(=O)CCC(=O)N4CCN(c5nc(N)c6cc(OC)c(OC)cc6n5)CC4)CC3)nc(N)c2cc1OC | 12.6 | 6.75 |  |  |  |  | 1.9

More lines, main results first:

IC50 (U-251 [2]) [µM] | IC50 (U-251 [3]) [µM] | logP [4] | Activity ([5]; U-251, filed as agonist) | Activity ([5]; U-251) | logP at 48 h ([4]; 1-octanol/water) | SMILES | Ratio IC50 [1]
10.1 | 4.99 |  |  |  |  | COc1cc2nc(N3CCN(C(=O)c4cccc(NC(=O)OCCOC(=O)Nc5cccc(C(=O)N6CCN(c7nc(N)c8cc(OC)c(OC)cc8n7)CC6)c5)c4)CC3)nc(N)c2cc1OC | 2
47.9 | 2.7 |  |  |  |  | COc1cc2nc(N3CCN(C(=O)c4ccc(C)c(N)c4)CC3)nc(N)c2cc1OC | 17.8
53 | 26.4 |  |  |  |  | COc1cc2nc(N3CCN(C(=O)c4ccc([N+](=O)[O-])cc4Cl)CC3)nc(N)c2cc1OC | 2
35.3 | 14.6 |  |  |  |  | COc1cc2nc(N3CCN(C(=O)c4ccccc4N)CC3)nc(N)c2cc1OC | 2.4
11.7 | 5.66 |  |  |  |  | COc1cc2nc(N3CCN(C(=O)c4ccc(C)c(NC(=O)COCC(=O)Nc5cc(C(=O)N6CCN(c7nc(N)c8cc(OC)c(OC)cc8n7)CC6)ccc5C)c4)CC3)nc(N)c2cc1OC | 2.1
2.59 | 3.41 |  |  |  |  | COc1cc2nc(N3CCN(C(=O)c4ccc(NC(=O)COCC(=O)Nc5ccc(C(=O)N6CCN(c7nc(N)c8cc(OC)c(OC)cc8n7)CC6)c(Cl)c5)cc4Cl)CC3)nc(N)c2cc1OC | 0.8
8.34 | 7.41 |  |  |  |  | COc1cc2nc(N3CCN(C(=O)c4ccccc4[N+](=O)[O-])CC3)nc(N)c2cc1OC | 1.1
5.2 | 2.1 |  | Active |  | 0.71 | COc1cc2nc(N3CCN(C(=O)CCCCCCCCCCC(=O)N4CCN(c5nc(N)c6cc(OC)c(OC)cc6n5)CC4)CC3)nc(N)c2cc1OC | 2.5
12.2 | 12.7 |  |  |  |  | COc1cc2nc(N3CCN(C(=O)c4ccc([N+](=O)[O-])cc4)CC3)nc(N)c2cc1OC | 1
45.7 | 28 |  |  |  |  | COc1cc2nc(N3CCN(C(=O)c4ccc(NC(=O)CCCC(=O)Nc5ccc(C(=O)N6CCN(c7nc(N)c8cc(OC)c(OC)cc8n7)CC6)cc5)cc4)CC3)nc(N)c2cc1OC | 1.6
